Measured values published in paper PMC11969444 (RSC Advances, 2025).

Legend:
β-glucosidase = test: In vitro β-glucosidase inhibitory assay; assay type: biochemical; settings: read-out: β-Glucosidase IC50 ± SEM; mean ± standard error of the mean
Summary of the method: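 β-Glucosidase solution (0.5 U mL−1) was preincubated with test compound at varying concentrations in 0.1 M phosphate buffer, pH 6.9, at 37 °C for 15 min. The reaction was started with 5 mM p-nitrophenyl-β-D-glucopyranoside solution in the same buffer and run at 37 °C for 15 min. It was stopped with 0.2 M sodium carbonate and read at 405 nm. Controls were a sample-free reaction and an enzyme-free blank.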

[1] = test system: PGLT-induced diabetic rats; test: Antihyperlipidemic effects; assay type: in vivo; settings: 10 mg kg^−1, 28 days
Summary of the method: (§1)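 Rats were given PGLT to induce diabetes and treated with test compounds for 28 days. Blood glucose and body weight were recorded on days 1, 7, 14, 21 and 28. Serum was assayed for TG, total CH, LDL, HDL, SGOT, SGPT and ALP. Groups were normal control, diabetic control and treated, n = 8 per group, shown as mean ± SEM. Treated groups were compared with diabetic control by one-way ANOVA with Dunnett's post hoc test.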

[2] = test system: PGLT-induced diabetic rats; test: Serum hepatic marker enzymes; assay type: in vivo; settings: 10 mg kg^−1, serum
Summary of the method: as §1

Effect on body weights = assay type: in vivo, rats
Summary of the method: as §1

[3] = test system: PGLT-induced diabetic rats; test: Blood glucose level in PGLT-induced diabetes; assay type: in vivo
Summary of the method: as §1

Row | Compound | IC50 (β-glucosidase) [µM] | HDL [1] [mg/dL] | LDL [1] [mg/dL] | TG [1] [mg/dL] | Total CH [1] [mg/dL] | ALP [2] [IU] | SGOT [2] [IU] | SGPT [2] [IU] | Body weight (Effect on body weights; 10 mg kg^−1, 1st day) | Body weight (Effect on body weights; 10 mg kg^−1, 7th day) | Body weight (Effect on body weights; 10 mg kg^−1, 14th day) | Body weight (Effect on body weights; 10 mg kg^−1, 21st day) | Body weight (Effect on body weights; 10 mg kg^−1, 28th day) | weight loss (Effect on body weights; day 1 to day 28, PGLT-treated group) [%] | Blood glucose level ([3]; 10 mg kg^−1, 1st day) [mg per dL] | Blood glucose level ([3]; 10 mg kg^−1, 7th day) [mg per dL] | Blood glucose level ([3]; 10 mg kg^−1, 14th day) [mg per dL] | Blood glucose level ([3]; 10 mg kg^−1, 21st day) [mg per dL] | Blood glucose level ([3]; 10 mg kg^−1, 28th day, listed as p-Nitrophenyl-β-D-glucopyranoside (PGLT)) [mg per dL] | Blood glucose level ([3]; 10 mg kg^−1, 28th day, listed as p-nitrophenyl-β-D-glucopyranoside (PGLT)) [mg per dL]
2 | O=[N+]([O-])c1ccc(O[C@@H]2O[C@H](CO)[C@@H](O)[C@H](O)[C@H]2O)cc1 [PGLT, p-nitrophenyl-β-D-glucopyranoside] | – | 55.72 ± 2.01 | 87.58 ± 2.96 | 96.36 ± 4.51 | 104.73 ± 4.83 | 171.04 ± 3.91 | 21.39 ± 1.79 | 21.17 ± 1.88 | 20.16 ± 1.71 | 19.88 ± 1.81 | 20.01 ± 1.61 | 19.70 ± 1.69 | 19.66 ± 1.51 | 2.48 | 402.22 ± 4.97 | 229.56 ± 4.80 | 154.06 ± 4.59 | 119.70 ± 4.87 | 102.27 ± 4.31 | 102.27 ± 4.31
